Results on 1 compound are retold here after ChEMBL document CHEMBL3853342, “Design, synthesis and biological evaluation of novel benzo-α-pyrone containing piperazine derivatives as potential BRAFV600E inhibitors” (Bioorg Med Chem Lett, 2016).

Usually IC50 stands for the point on the concentration scale where inhibition reaches its midpoint.

For assay [1], the target named is Serine/threonine-protein kinase B-raf (Homo sapiens, UniProt P15056, V600E). Description: Inhibition of human recombinant GST-tagged BRAF catalytic domain (416 to 766 residues) V600E mutant expressed in baculovirus expression system preincubated for 1 hr followed by human full length recombinant N-terminal His-tagged MEK1 substrate addition measured after 25 mins by gel electrophoresis method.
Sequence of Serine/threonine-protein kinase B-raf (P15056 2-766 V600E limits assumed): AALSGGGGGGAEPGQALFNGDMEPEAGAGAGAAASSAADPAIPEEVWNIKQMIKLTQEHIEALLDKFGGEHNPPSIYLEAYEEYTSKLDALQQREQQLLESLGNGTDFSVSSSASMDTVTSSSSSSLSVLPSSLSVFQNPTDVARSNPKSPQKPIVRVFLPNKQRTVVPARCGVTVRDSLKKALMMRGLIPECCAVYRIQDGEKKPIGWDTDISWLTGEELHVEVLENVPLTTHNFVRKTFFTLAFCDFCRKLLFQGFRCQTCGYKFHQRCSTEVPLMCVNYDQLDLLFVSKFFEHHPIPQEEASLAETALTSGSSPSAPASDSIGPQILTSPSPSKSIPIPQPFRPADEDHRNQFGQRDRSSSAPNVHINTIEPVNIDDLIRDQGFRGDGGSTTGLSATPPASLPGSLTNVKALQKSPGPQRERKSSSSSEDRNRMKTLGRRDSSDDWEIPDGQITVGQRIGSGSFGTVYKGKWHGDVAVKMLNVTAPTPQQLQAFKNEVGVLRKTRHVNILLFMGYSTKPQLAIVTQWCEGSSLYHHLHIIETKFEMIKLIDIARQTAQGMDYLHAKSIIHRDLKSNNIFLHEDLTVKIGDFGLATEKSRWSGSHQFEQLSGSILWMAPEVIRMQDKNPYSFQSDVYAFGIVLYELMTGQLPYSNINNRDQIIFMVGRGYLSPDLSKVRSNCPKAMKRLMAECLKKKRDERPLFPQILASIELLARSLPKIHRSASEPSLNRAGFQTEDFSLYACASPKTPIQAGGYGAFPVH

Assay [2] can be described thus: Antiproliferative activity against human A375 cells assessed as cell growth inhibition after 24 hrs by MTT assay. The class given is functional, cell-based. The settings on record: A-375, 24 h. On the technique in general: Formazan colour is commonly taken as a measure of viable cells.
Assay [3] can be described thus: Antiproliferative activity against human WM266.4 cells harboring BRAF V600E mutant assessed as cell growth inhibition after 24 hrs by MTT assay. The settings on record: WM 266-4, 24 h. The class given is functional, cell-based.
Assay [4] has as its system WM 266-4. Description: Induction of apoptosis in human WM266.4 cells assessed as viable cells at 2 uM after 24 hrs by Annexin V-FITC/propidium iodide based flow cytometric analysis (reference value: 92.9 %). The class given is functional. The settings on record: WM 266-4, 24 h, read-out: Activity. Summed up: (§1)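 Apoptosis in WM266-4 (BRAF V600E) cells after 24 h at 0, 2, 4 or 8 µM, by Annexin V-FITC/PI dual staining and flow cytometry. Percentages of apoptotic cells were calculated. Three independent experiments.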

Assay [5] relates to WM 266-4. Description: Induction of apoptosis in human WM266.4 cells assessed as necrotic cells at 4 uM after 24 hrs by Annexin V-FITC/propidium iodide based flow cytometric analysis (reference value: 0.435 %). The class given is functional. The method, boiled down: as §1
For orientation: In flow cytometry, cells or beads pass a laser one at a time.

The nature of assay [6]: Induction of apoptosis in human WM1361 cells assessed as early apoptotic cells at 20 uM after 24 hrs by Annexin V-FITC/propidium iodide based flow cytometric analysis (reference value: 1.02 %). The class given is functional.
Assay [7] can be described thus: Induction of apoptosis in human WM1361 cells assessed as late apoptotic cells at 40 uM after 24 hrs by Annexin V-FITC/propidium iodide based flow cytometric analysis (reference value: 2.96 %). The class given is functional.
A short description of assay [8]: Induction of apoptosis in human WM1361 cells assessed as necrotic cells at 40 uM after 24 hrs by Annexin V-FITC/propidium iodide based flow cytometric analysis (reference value: 0.860 %). The class given is functional.
A short description of assay [9]: Induction of apoptosis in human WM1361 cells assessed as viable cells at 60 uM after 24 hrs by Annexin V-FITC/propidium iodide based flow cytometric analysis (reference value: 95.2 %). The class given is functional. The settings on record: WM1361, 24 h, read-out: Activity.
The nature of assay [10]: Cell cycle arrest in human WM266.4 cells assessed as accumulation at G0/G1 phase at 4 uM after 24 hrs by propidium iodide staining based FACS analysis (reference value: 56.58 to 64.70%). The class given is functional. The settings on record: WM 266-4. The method, boiled down: (§2)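 WM266-4 (BRAF V600E melanoma) cells exposed to 0, 2, 4 or 8 µM for 24 h. Cell-cycle distribution by flow cytometry, with G1, S and G2/M fractions gated. Three independent experiments.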

Assay [11] can be described thus: Cell cycle arrest in human WM266.4 cells assessed as accumulation at S phase at 4 uM after 24 hrs by propidium iodide staining based FACS analysis (reference value: 29.03 to 29.51%). The class given is functional. The settings on record: WM 266-4. Summed up:
as §2

Assay [12] can be described thus: Cell cycle arrest in human WM266.4 cells assessed as accumulation at G2/M phase at 4 uM after 24 hrs by propidium iodide staining based FACS analysis (reference value: 5.79 to 14.39%). The class given is functional. The settings on record: WM 266-4. The method, boiled down:
as §2

The nature of assay [13]: Cell cycle arrest in human WM266.4 cells assessed as accumulation at G0/G1 phase at 8 uM after 24 hrs by propidium iodide staining based FACS analysis (reference value: 56.58 %). The class given is functional. The settings on record: WM 266-4. The method, boiled down:
as §2

Assay [14] is described as follows: Cell cycle arrest in human WM266.4 cells assessed as accumulation at G2/M phase at 8 uM after 24 hrs by propidium iodide staining based FACS analysis (reference value: 14.39 %). The class given is functional. The settings on record: WM 266-4. The method, boiled down:
as §2

Assay [15] can be described thus: Cell cycle arrest in human WM266.4 cells assessed as accumulation at S phase at 8 uM after 12 hrs by propidium iodide staining based FACS analysis (reference value: 29.51 %). The settings on record: WM 266-4.
Assay [16] in a line: Cell cycle arrest in human WM266.4 cells assessed as accumulation at G0/G1 phase at 8 uM after 36 hrs by propidium iodide staining based FACS analysis (reference value: 64.70 %). The settings on record: WM 266-4.

`O=c1oc2ccccc2c(N2CCN(C(c3ccccc3)c3ccccc3)CC2)c1CO`: the results for the IC50 in [1], in [2] and in assay [3] were 370 nM, 2240 nM and 1350 nM, respectively. For the same compound, the viability at 2 µM in assay [4] came out at 67%. The Activity was determined as 1.88% in assay [5]; 1.16% in [6]; 5.11% in [7]; 1.15% in assay [8]; 76.4% in [10]; 5.88% in assay [11]. The Activity in assay [12] was 7.56%; in [13], 82.4%; in assay [14], 11.1%; in assay [15], 21.6%; in [16], 89.3%. For the same compound, the viability at 60 µM in assay [9] was determined as 91.8%.
